Assay results from PMC10798293 (Journal of Enzyme Inhibition and Medicinal Chemistry, 2024).
“Also recorded” adds a separate entry of the source.

Experiments:
[1] = biological target: T1, SaSDH (Staphylococcus aureus shikimate dehydrogenase) (Staphylococcus aureus, UniProt Q5HFG5); experiment: SaSDH enzyme inhibition; type: biochemical; details: for IC50: 1 mM SHK, 1.54 ng SaSDH, pH 9.0, 37 °C, 30 min; for Mode of inhibition: with respect to SHK
T1 sequence (Q5HFG5 1-268): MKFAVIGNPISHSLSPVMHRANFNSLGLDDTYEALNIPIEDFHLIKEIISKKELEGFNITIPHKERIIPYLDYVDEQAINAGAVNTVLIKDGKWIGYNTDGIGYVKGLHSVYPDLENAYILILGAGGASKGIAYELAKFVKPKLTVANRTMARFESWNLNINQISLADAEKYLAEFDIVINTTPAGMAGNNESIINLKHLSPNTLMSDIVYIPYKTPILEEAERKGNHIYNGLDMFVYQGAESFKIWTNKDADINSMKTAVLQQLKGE

SaSDH [2] = biological target: T2, SaSDH (Staphylococcus aureus, UniProt Q5HFG5); experiment: Isothermal titration calorimetry; type: binding; details: ITC, 100 mM Tris-HCl pH 9.0, 25 °C
T2 sequence (Q5HFG5 1-268): T1 sequence (Q5HFG5 1-268)

S. aureus [3] = experiment: S. aureus susceptibility, micro-broth two-fold serial dilution; type: cell-based, Staphylococcus aureus
S. aureus [4] = experiment: Growth / time-kill curves; type: cell-based, Staphylococcus aureus; details: inhibitor at MIC: 50 μg/mL (-)-gallocatechin gallate, 250 μg/mL rhodiosin
S. aureus [5] = experiment: Scanning electron microscopy of bacterial morphology; type: cell-based, Staphylococcus aureus; details: MIC and 1/2 MIC, 1.5 h
S. aureus [6] = experiment: Cell membrane integrity, Calcein AM/PI staining; type: cell-based, Staphylococcus aureus; details: MIC, 37 °C, 3 h
SaSDH [7] = biological target: T2, SaSDH; experiment: SaSDH enzyme activity and kinetic parameters for substrates; type: biochemical; details: substrate varied, co-substrate at saturation, pH 9.0, 37 °C
Outline: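 His-tagged SaSDH (pET-28a(+), E. coli BL21(DE3)pLysS, IPTG induction, Ni-NTA purified). Reverse reaction: NADP+-dependent SHK oxidation, 1.54 ng enzyme, 100 mM Tris-HCl pH 9.0, 37 °C, enzyme-started; A340 every minute for 60 min.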

## CC=C1[C@H](O[C@@H]2O[C@H](CO)[C@@H](O)[C@H](O)[C@H]2O)OC=C(C(=O)OC)[C@H]1CC(=O)OC[C@H]1O[C@@H](OCCc2ccc(O)cc2)[C@H](O)[C@@H](O)[C@@H]1O (stereo in doubt) [Specneuzhenide]
[1]; 1 mM NADP
  IC50: < 100 µM

## O=C(O[C@@H]1Cc2c(O)cc(O)cc2O[C@H]1c1cc(O)c(O)c(O)c1)c1cc(O)c(O)c(O)c1 [(-)-Gallocatechin gallate]
[1]; 1 mM NADP
  IC50: < 100 µM
[1]; Lineweaver-Burke plots, SHK varied 0.25-4 mM
  Ki: 2.47 µM
[1]; Lineweaver-Burke plots
  Mode of inhibition: uncompetitive inhibition; also recorded: uncompetitive inhibitor
SaSDH [2]
  Kd: 44.6 µM
S. aureus [3]
  Antibacterial activity (in words): antibacterial activities
S. aureus [4]
  Effect on S. aureus growth (time-kill curves): slow bacterial growth
S. aureus [5]
  Bacterial morphology by SEM: cell disintegration, cell surface fracturing and wrinkling
S. aureus [6]
  Cell membrane integrity (PI-labeled bacteria): cell membrane destruction

## COc1ccc([C@@H]2CC(=O)c3c(O)cc(O[C@@H]4O[C@H](CO[C@@H]5O[C@@H](C)[C@H](O)[C@@H](O)[C@H]5O)[C@@H](O)[C@H](O)[C@H]4O)cc3O2)cc1O [Hesperidin]
[1]; 1 mM NADP
  IC50: < 100 µM

## NC(=O)c1ccc[n+]([C@@H]2O[C@H](COP(=O)([O-])OP(=O)(O)OC[C@H]3O[C@@H](n4cnc5c(N)ncnc54)[C@H](OP(=O)(O)O)[C@@H]3O)[C@@H](O)[C@H]2O)c1 [NADP^+]
SaSDH [7]
  Km: 98.2 µM
  Vmax: 3.785 mM/min/µg

## O=C(OC[C@H]1O[C@@H](OC(=O)c2cc(O)c(O)c(O)c2)[C@H](OC(=O)c2cc(O)c(O)c(O)c2)[C@@H](OC(=O)c2cc(O)c(O)c(O)c2)[C@@H]1OC(=O)c1cc(O)c(O)c(O)c1)c1cc(O)c(O)c(O)c1 [Pentagalloylglucose]
[1]; IC50, 1 mM NADP
  IC50: < 100 µM
S. aureus [3]
  Antibacterial activity (in words): antibacterial activities

## O=C(O)C1=C[C@@H](O)[C@@H](O)[C@H](O)C1 [SHK, shikimate]
SaSDH [7]
  Km: 46.1 µM
  Vmax: 3.362 mM/min/µg

## C[C@@H]1O[C@@H](OC[C@H]2O[C@@H](Oc3c(-c4ccc(OCCO)c(OCCO)c4)oc4cc(OCCO)cc(O)c4c3=O)[C@H](O)[C@@H](O)[C@@H]2O)[C@H](O)[C@H](O)[C@H]1O [Troxerutin, reference compound]
[1]; IC50, 1 mM NADP
  IC50: < 100 µM

## Rhodiosin
[1]; Lineweaver-Burke plots
  Mode of inhibition: competitive inhibition
[1]; Lineweaver-Burke plots, listed as rhodiosin
  Mode of inhibition: competitive inhibitor
S. aureus [3]
  Antibacterial activity (in words): antibacterial activities
S. aureus [4]
  Effect on S. aureus growth (time-kill curves): completely inhibited S.aureus growth
S. aureus [5]
  Bacterial morphology by SEM: cell disintegration, cell surface fracturing and wrinkling
S. aureus [6]
  Cell membrane integrity (PI-labeled bacteria): cell membrane destruction
